Results as given in ChEMBL document CHEMBL4513216, “Probing the Open Global Health Chemical Diversity Library for Multistage-Active Starting Points for Next-Generation Antimalarials” (ACS Infect Dis, 2020).

Test: Toxicity liver stage against HepG2, at 10uM
Assay type: cell-based
Parameters: test concentration 10 uM, cell line HepG2-A16-CD81EGFP
Settings: human, HepG2-A16-CD81EGFP cells; read-out: INHIBITION
Method in brief: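 Uninfected HepG2-A16-CD81EGFP cells, 3 × 10^3 per well, 1536-well, plated on prespotted compound at 10 μM final, parasite-free screening media added to match infected plates; puromycin 10 μM positive, DMSO 0.5% negative; run in parallel with 48 h PbLuc assay at 37 °C, 5% CO2; viability by CellTiter-Glo luminescence, normalized to controls.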

O=C(c1cccnc1OCC(F)(F)F)N1CCCn2ncnc21
cytotoxicity at 10 µM: -6.47%

COCC(=O)NC[C@]1(O)CN(Cc2ccc3c(c2)OCCO3)C[C@H]1O
cytotoxicity at 10 µM: 1.88%

Cn1ccnc1COc1ccc(CN2CCN(CCO)CC2)cc1
cytotoxicity at 10 µM: -10.2%

CCOC(=O)[C@H]1[C@@H](O)C(=O)N(C)C12CCN(C(=O)c1ccccc1)CC2
cytotoxicity at 10 µM: -6.53%

CC(c1ccco1)N(C(=O)NCc1ccon1)C1CC1 (centres undefined)
cytotoxicity at 10 µM: 0.805%

COCCn1cnc(-c2cc(C(=O)NC(C)C)c3ccccn23)c1
cytotoxicity at 10 µM: -1.03%

COc1nn(C)cc1C(=O)N1CCC(c2nnc(C3CC3)o2)CC1
cytotoxicity at 10 µM: 5.14%

Cn1nc2c(cc1=O)CN(c1nc3ccccc3s1)CC2
cytotoxicity at 10 µM: 2.89%

CNC(=O)NCC1CCC2(CCN(C(=O)c3ccccn3)CC2)CO1 (centres undefined)
cytotoxicity at 10 µM: -102%

COCCC(=O)N(C)Cc1nc(C(F)(F)F)cs1
cytotoxicity at 10 µM: 23.3%

Cc1nsc(NC(=O)NC2CCN(C)CC2)n1
cytotoxicity at 10 µM: -10.7%

O=C(CCOc1cccc(F)c1)N1CCCC(n2cccn2)C1 (centres undefined)
cytotoxicity at 10 µM: -14.7%

CCCn1nccc1NC(=O)CN1CCn2c(nnc2C2CC2)C1
cytotoxicity at 10 µM: -8%

CC(=O)N1CCCC1c1cccc(Cc2ccccc2F)n1 (centres undefined)
cytotoxicity at 10 µM: -1.44%

CC(C)CS(=O)(=O)N1C[C@@H]2C[C@H](C(=O)N3CCCC3)[C@H](C1)O2
cytotoxicity at 10 µM: 17%

CC(NC(=O)N(C)Cc1ccncc1)c1nncn1C (centres undefined)
cytotoxicity at 10 µM: 2.57%

CSc1ccc(C2CC(=O)Nc3c2c(=O)[nH]c2ncnn32)cc1 (centres undefined)
cytotoxicity at 10 µM: -8.22%

CN(C)c1cc(CNC(=O)CC2CCCCC2)ccn1
cytotoxicity at 10 µM: 9.24%

Cc1cc(C)n(CC2CCCN2C(=O)Cc2cn3ccsc3n2)n1 (centres undefined)
cytotoxicity at 10 µM: -12.5%

CCc1nc2n(n1)CC(NCc1cnc(-c3ccccc3)nc1)CC2 (centres undefined)
cytotoxicity at 10 µM: 0.702%

CN(c1ccc(F)cc1)S(=O)(=O)c1cc2c(c(C(=O)O)c1)OCCO2
cytotoxicity at 10 µM: -5.79%

Clc1ccc(OCCNC2(c3ccc(Br)cc3)CCOCC2)cc1
cytotoxicity at 10 µM: 2.67%

CN(C)c1cc(C2CCCN(S(=O)(=O)c3cn[nH]c3)C2)ccn1 (centres undefined)
cytotoxicity at 10 µM: -0.24%

COc1ccc(CNc2cnn(CC(F)F)c2)cc1
cytotoxicity at 10 µM: -7.47%

Cc1nc(C(=O)N(C)CC2CC2)nn1-c1ccccc1C(C)C
cytotoxicity at 10 µM: 5.38%

Cc1cc(CNC(=O)NCCOc2ccc(F)c(F)c2)on1
cytotoxicity at 10 µM: 16.3%

Cn1ccc(C(=O)NCCOc2ccc(C(C)(C)C)cc2)cc1=O
cytotoxicity at 10 µM: 9.71%

CNC(=O)C1CN(C)CCN(C(=O)CCn2nnc3ccccc32)C1 (centres undefined)
cytotoxicity at 10 µM: 2.71%

Cc1cccc(C(=O)N2CCCC(c3noc(C)n3)C2)n1 (centres undefined)
cytotoxicity at 10 µM: -19.9%

CN1CCCn2c(nc(CNC(=O)c3ccsc3)cc2=O)C1
cytotoxicity at 10 µM: 3.09%

CCN(CC)Cc1ccc(C(=O)N2CCCC2Cn2cccn2)cc1 (centres undefined)
cytotoxicity at 10 µM: -10.7%

CC(=O)N1CCN(C(=O)Nc2ccccc2Cl)[C@H]2CS(=O)(=O)C[C@H]21
cytotoxicity at 10 µM: -0.166%

Cn1c(Cn2ccnc2)nnc1C1CCN(C(=O)c2ccccn2)CC1
cytotoxicity at 10 µM: -104%

CCc1nnc(SCC(=O)N2CCc3[nH]nc(C4CCC4)c3C2)o1
cytotoxicity at 10 µM: -5.22%

O=C1N(CCCc2ccccc2)CCCC12CCN(C(CO)CO)C2 (centres undefined)
cytotoxicity at 10 µM: -4.14%

COCC(=O)N1CCC2(CC1)CN(c1cncnc1)C(=O)CO2
cytotoxicity at 10 µM: -78.6%

Cc1ccc(CNC(=O)NCCCO)cc1
cytotoxicity at 10 µM: -16.2%

CN1CCCN(C(=O)NCCNc2ncccn2)CC1
cytotoxicity at 10 µM: -16.7%

O=S(=O)(C1CC1)N1CCOC2(COCCN(c3ncccn3)C2)C1 (centres undefined)
cytotoxicity at 10 µM: 8.55%

COc1cc(S(=O)(=O)N2CCc3cc(Br)ccc32)cc(C(=O)O)c1OC
cytotoxicity at 10 µM: -15.9%

Cc1nc2c(C(=O)N[C@H]3C[C@H]4CN(C)CCN4C3)cccc2[nH]1
cytotoxicity at 10 µM: -7.98%

COc1ncccc1CNC(=O)C1=NN(c2ccccc2)C(=O)CN1
cytotoxicity at 10 µM: 2.54%

O=c1ccc(S(=O)(=O)N2CCCC2)cn1CC1CCCCO1 (centres undefined)
cytotoxicity at 10 µM: -0.983%

O=C(c1ccco1)N1CCO[C@@H]2CN(CC3CC3)CC[C@@H]2C1
cytotoxicity at 10 µM: -67.9%

CCCc1nnc(N2CCC(N3CCN(CCO)CC3)CC2)o1
cytotoxicity at 10 µM: -4.95%

COCCNc1ccc(CC2CCCNC2)cn1 (centres undefined)
cytotoxicity at 10 µM: 7.29%

Cc1n[nH]c(C)c1NC(=O)CN1CCn2c(nnc2C(C)C)C1
cytotoxicity at 10 µM: -1.03%

Cc1ccc(OCCN(C)Cc2nccn2C)c(C)c1
cytotoxicity at 10 µM: 5.51%

O=C(NC1CC1)C(c1ccccc1)N1CCn2c(nnc2C2CC2)C1 (centres undefined)
cytotoxicity at 10 µM: -6.22%

Clc1cccc(C[C@@H]2NCCC[C@@H]2Nc2cccc(Cl)c2)c1
cytotoxicity at 10 µM: 86%

Cn1ncc(NC(=O)c2noc3c2CCCC3)c1C(N)=O
cytotoxicity at 10 µM: 5.8%

CC(Cn1cccn1)NC(=O)CCC(=O)c1cccs1 (centres undefined)
cytotoxicity at 10 µM: -2.39%

C[C@@H]1CN(c2cc(N3CCC(O)CC3)ncn2)C[C@@]1(O)C1CC1
cytotoxicity at 10 µM: -1.79%

Cc1cc(C)c(N(CC(O)CNCc2ccccc2)S(C)(=O)=O)c(C)c1 (centres undefined)
cytotoxicity at 10 µM: -12.7%

O=C(O)[C@@H]1CN(C(=O)CCCc2ccc(F)cc2)C[C@H]1C1CC1
cytotoxicity at 10 µM: 0.832%

CCc1cc(C(=O)N[C@H]2CN(CCS(C)(=O)=O)C[C@@H]2C2CC2)[nH]n1
cytotoxicity at 10 µM: 3.91%

COc1cc(OC)c(C2Nc3cc(Cl)ccc3C3=NCCN32)cc1OC (centres undefined)
cytotoxicity at 10 µM: -3.14%

O=C(NCC1CC(=O)N(CCc2ccccc2)C1)c1ccc[nH]1 (centres undefined)
cytotoxicity at 10 µM: -0.553%

CCc1nnc2n1CCN(C(=O)CN(CC)CC)C2
cytotoxicity at 10 µM: -3.14%

CC(C)c1nnc(NC(=O)NCc2cccnc2NCCN(C)C)s1
cytotoxicity at 10 µM: 3.92%

c1ccc(-n2cc(CNC3CCc4ncnn4C3)cn2)cc1 (centres undefined)
cytotoxicity at 10 µM: -26.6%

Cc1nnc(N2C[C@H]3OCC[C@H]3[C@H](C(=O)NCC3CC3)C2)s1
cytotoxicity at 10 µM: 2.03%

CC(C)[C@@H]1CN(C(=O)NCCc2ccccc2)C[C@H]1NS(=O)(=O)N(C)C
cytotoxicity at 10 µM: 3.08%

CSCC(=O)N[C@H]1CC[C@H](Nc2nccc(-c3cccnc3)n2)C1
cytotoxicity at 10 µM: 9.87%

Cc1ccc(-n2c(COCC(=O)O)nc3c(C)cccc32)nc1
cytotoxicity at 10 µM: 2.43%

Cc1cn(CCn2ccnc2-c2sccc2C)nn1
cytotoxicity at 10 µM: 15.9%

Cc1cnn(CC2CCCN2c2ncnc3c2CCC3)c1 (centres undefined)
cytotoxicity at 10 µM: 7.84%

O=C(O)C1(Oc2ccc3c(c2)OCO3)CCN(C2CCOCC2)CC1
cytotoxicity at 10 µM: -13.3%

O=C(c1ncccn1)N1C[C@H]2CCC[C@@]2(COCC2CCOCC2)C1
cytotoxicity at 10 µM: -1.11%

COC(=O)C(C)(C)NC(=O)c1cnc(Cc2ccc(F)cc2)s1
cytotoxicity at 10 µM: -0.538%

COCCCN1CCN(CC2CCCO2)CC1 (centres undefined)
cytotoxicity at 10 µM: -13.5%

NC(=O)c1cc2c(nc1CCOc1ccc(F)cc1)CCC2
cytotoxicity at 10 µM: 4.22%

COc1ccc2c(c1)CCCN2C(=O)c1cccc(N(C)C)c1
cytotoxicity at 10 µM: 62.8%

Cc1noc(C2CCN(C(=O)CN(C)c3ccc(Cl)cn3)CC2)n1
cytotoxicity at 10 µM: -6.98%

CS(=O)(=O)c1snnc1C1CCN(Cc2cccc(O)c2)CC1
cytotoxicity at 10 µM: -8.91%

Cc1cc(C(=O)N(C)Cc2nc(-c3ccccn3)no2)c(C)o1
cytotoxicity at 10 µM: 2.84%

COc1cccc(C(=O)N2CCCC(C(=O)CCc3ccccc3)C2)c1 (centres undefined)
cytotoxicity at 10 µM: -20%

CCc1nc(C2CCCN2C(=O)c2ccc3c(c2)nnn3C)no1 (centres undefined)
cytotoxicity at 10 µM: -4.35%

CC(C(=O)NCc1ccco1)N1CCN(Cc2nccn2C)CC1 (centres undefined)
cytotoxicity at 10 µM: 7.73%

COCCNC(=O)[C@@]12CCO[C@@H]1CCN(Cc1scnc1C)C2
cytotoxicity at 10 µM: -10.6%

CC1CCN(C(=O)c2ccn(COc3ccc(F)cc3)n2)CC1
cytotoxicity at 10 µM: -9.38%

O=C(c1cccc(N2CCCC2=O)c1)N1CCCC(n2cncn2)C1 (centres undefined)
cytotoxicity at 10 µM: -12%

Cc1ccc2nnc(C(=O)NCC3CCCC3)nc2c1
cytotoxicity at 10 µM: 6.47%

Cc1cc(CN2CCN(C(=O)CCCc3nc(C(C)C)no3)CC2)on1
cytotoxicity at 10 µM: -9.05%

Cc1ccc(CN2CCc3ncnc(OC(C)C)c3CC2)s1
cytotoxicity at 10 µM: 22.8%

Cc1nn(C)cc1C(=O)N1CCCC(c2nccn2CC2CCC2)C1 (centres undefined)
cytotoxicity at 10 µM: 2.52%

CC(C)(Oc1ccc2c(c1)CCCC2=O)C(=O)NCc1ccco1
cytotoxicity at 10 µM: -2.74%

Cc1ccc(CNC(=O)CCC(=O)NCCC(C)C)o1
cytotoxicity at 10 µM: -9.74%

COc1ccc(S(=O)(=O)C2CCN(C(=O)c3cc(C)cs3)CC2)cc1
cytotoxicity at 10 µM: 3.07%

NC(=O)c1cc(C2CCCN(C(=O)CCc3cccs3)C2)n[nH]1 (centres undefined)
cytotoxicity at 10 µM: 2.33%

COc1ccc(N2CCN(CC(O)c3ccc(C)cc3C)CC2)cc1 (centres undefined)
cytotoxicity at 10 µM: 11.8%

CCN1CCO[C@@H]2CN(C(=O)c3cocn3)C[C@@H]2C1
cytotoxicity at 10 µM: 0.933%

CC1CCc2nc(O)c(C(=O)NCc3ccncc3)cc2C1 (centres undefined)
cytotoxicity at 10 µM: -1.37%

CCCS(=O)(=O)N1CCC2(CCC(=O)N(Cc3ccccc3)C2)CC1
cytotoxicity at 10 µM: 11.2%

Cc1cccc2c1OCCC2NCc1c(C(C)C)nn(C)c1N(C)C (centres undefined)
cytotoxicity at 10 µM: 0.423%

CC(NC(=O)NCc1cccnc1N(C)C)c1ccc(F)cc1 (centres undefined)
cytotoxicity at 10 µM: -1.19%

COc1ccc(S(=O)(=O)NC(=O)c2c(C)noc2C(C)C)cc1C
cytotoxicity at 10 µM: 0.495%

Cc1ccc(Cl)cc1NCc1nc2n(n1)CCCCC2
cytotoxicity at 10 µM: 5.89%

CCc1ccc(CN2CCC(=O)N(CC3CC3)C(C(C)C)C2)nc1 (centres undefined)
cytotoxicity at 10 µM: 2.08%

COCCOCc1cccc(NC(=O)N2CCCC2c2ccncc2)c1 (centres undefined)
cytotoxicity at 10 µM: 6.79%

Cc1cccnc1NC(=O)c1ccc(F)c(S(=O)(=O)NC2CC2)c1
cytotoxicity at 10 µM: 1.77%

Cc1cc(CN2CC[C@H]3C[C@@H](c4nc(C5CC5)cs4)O[C@@H]3C2)no1
cytotoxicity at 10 µM: -104%

CS(=O)(=O)CC1(CNc2cc(C#N)c3cc(Cl)ccc3n2)CC1
cytotoxicity at 10 µM: -4.06%

Fc1ccccc1CN1C[C@H](OCC2CCOCC2)[C@H]2OCCC[C@H]21
cytotoxicity at 10 µM: -2.4%

O=C1N(c2ccsc2)CCC12CCCN(Cc1cccnc1)C2 (centres undefined)
cytotoxicity at 10 µM: -128%

COCC1CN(C(=O)c2cnc(C)cn2)Cc2ncnn2C1 (centres undefined)
cytotoxicity at 10 µM: 2.31%

COCCOc1cccc(CNCc2ccc(-n3cncn3)nc2)c1
cytotoxicity at 10 µM: -11.8%

CN(CCc1noc(C2CC2)n1)C(=O)CN1C(=O)COc2ccccc21
cytotoxicity at 10 µM: -141%

Cc1csc(CNC(=O)N(C)Cc2ccc([S+](C)[O-])cc2)n1 (centres undefined)
cytotoxicity at 10 µM: 4.53%
